Assay results taken from ChEMBL document CHEMBL1138836, “4-[5-Fluoro-3-[4-(2-methyl-1H-imidazol-1-yl)benzyloxy]phenyl]-3,4,5,6- tetrahydro-2H-pyran-4-carboxamide, an orally active inhibitor of 5-lipoxygenase with improved pharmacokinetic and toxicology characteristics” (J Med Chem, 2004).

Legend:
[1] = molecular target: T1, Polyunsaturated fatty acid 5-lipoxygenase (Homo sapiens, UniProt P09917); assay: Inhibition of 5-Lipoxygenase (5-LO) of human whole blood (HWB); type: tissue-based
T1 sequence (P09917 whole entry): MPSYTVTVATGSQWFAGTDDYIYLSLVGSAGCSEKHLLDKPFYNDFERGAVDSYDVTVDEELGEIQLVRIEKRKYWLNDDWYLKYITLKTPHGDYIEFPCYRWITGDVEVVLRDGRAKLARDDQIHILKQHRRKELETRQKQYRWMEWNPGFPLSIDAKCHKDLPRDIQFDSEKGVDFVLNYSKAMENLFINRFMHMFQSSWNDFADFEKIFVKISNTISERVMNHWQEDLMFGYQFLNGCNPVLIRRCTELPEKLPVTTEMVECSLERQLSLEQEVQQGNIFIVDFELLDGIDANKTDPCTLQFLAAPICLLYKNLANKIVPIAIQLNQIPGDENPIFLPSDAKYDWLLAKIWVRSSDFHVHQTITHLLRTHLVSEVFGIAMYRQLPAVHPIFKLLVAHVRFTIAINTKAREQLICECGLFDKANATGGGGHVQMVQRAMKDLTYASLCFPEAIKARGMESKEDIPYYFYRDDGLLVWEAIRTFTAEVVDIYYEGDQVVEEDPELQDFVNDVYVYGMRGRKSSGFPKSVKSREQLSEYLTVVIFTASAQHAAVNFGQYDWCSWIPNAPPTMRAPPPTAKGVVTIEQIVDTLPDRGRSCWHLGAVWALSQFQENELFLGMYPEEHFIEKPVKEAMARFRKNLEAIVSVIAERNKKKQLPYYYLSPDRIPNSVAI

[2] = tested on: Mus musculus; assay: In vivo potency was determined after oral administration to mice by the PAF (platelet activating factor) induced thrombosis assay; type: functional
Method in brief: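 Male […] mice were dosed orally, then given platelet activating factor to induce thrombosis. ED50 reported in mg/kg.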

[3] = Bioavailability of compound at 3 mg/kg in monkey […]; type: ADME, organism-based; settings: cercopithecidae, in vivo, iv
Method in brief: (§1)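 Oral bioavailability derived from oral and intravenous pharmacokinetic data. Doses: monkey 5 mg/kg oral vs 3 mg/kg iv; rat and guinea pig 10 mg/kg oral vs 3 mg/kg iv.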

[4] = Maximum concentration of compound found in plasma at 5 mg/kg after oral administration; type: ADME, organism-based; parameters: dose 5 mg/kg, route oral; settings: cercopithecidae
Method in brief: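 Male cynomolgus monkeys, three animals, single 5 mg/kg oral dose with plasma concentration followed over time. Values are mean ± SEM (n = 3), Cmax in μg/mL.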

[5] = Bioavailability of compound at 3 mg/kg in rat […]; type: ADME, organism-based; settings: in vivo, iv; method in brief: as §1
[6] = Bioavailability of compound at 3 mg/kg in guinea pig […]; type: ADME, organism-based, Cavia porcellus; settings: in vivo, iv; method in brief: as §1
[7] = Bioavailability of compound at 10 mg/kg in guinea pig after oral administration; settings: in vivo
[8] = Oral bioavailability of compound at 5 mg/kg in monkey; type: ADME, organism-based; settings: cercopithecidae, in vivo; method in brief: as §1
[9] = Bioavailability of compound at 10 mg/kg in rat after oral administration; type: ADME, organism-based; settings: in vivo; method in brief: as §1

Compound | IC50 [1] [nM] | ED50 [2] [mg/kg] | further results
Cc1nccn1-c1ccc(COc2cc(F)cc(C3(O)CCOCC3)c2)cc1 | > 1000 | – | –
Cc1nccn1-c1ccc(COc2cc(F)cc(C3(S(C)(=O)=O)CCOCC3)c2)cc1 | > 1000 | – | –
Cc1nccn1-c1ccc(COc2cc(F)cc(C3([S+](C)[O-])CCOCC3)c2)cc1 (stereo unspecified) | > 1000 | – | –
Cc1nccn1-c1ccc(COc2cc(F)cc(C3(C(=O)N(C)C)CCOCC3)c2)cc1 | 810 | > 20 | –
Cc1nccn1-c1ccc(COc2cc(F)cc(C3(C(=O)O)CCOCC3)c2)cc1 | > 1000 | – | –

These reach a lower IC50 [1]. Values come first.

IC50 [1] [nM] | Compound | ED50 [2] [mg/kg] | further results
340 | Cc1nccn1-c1ccc(COc2cc(F)cc(C3(C(N)=O)CCOCC3)c2)cc1 | – | bioavailability [3]: 88%; Cmax [4]: 1570 ng/mL; bioavailability [5]: 102%; bioavailability [6]: 108%; bioavailability [7]: 108%; bioavailability [8]: 88%; bioavailability [9]: 102%
280 | CNC(=O)C1(c2cc(F)cc(OCc3ccc(-n4ccnc4C)cc3)c2)CCOCC1 | 13 | –
200 | CCOC(=O)C1(c2cc(F)cc(OCc3ccc(-n4ccnc4C)cc3)c2)CCOCC1 | 16 | –
130 | CC(=O)C1(c2cc(F)cc(OCc3ccc(-n4ccnc4C)cc3)c2)CCOCC1 | 12 | –
80 | CCOC1(c2cc(F)cc(OCc3ccc(-n4ccnc4C)cc3)c2)CCOCC1 | 5 | –
72 | CSC1(c2cc(F)cc(OCc3ccc(-n4ccnc4C)cc3)c2)CCOCC1 | 5 | –
60 | COC1(c2cc(F)cc(OCc3ccc(-n4ccnc4C)cc3)c2)CCOCC1 | 2 | –
